An excerpt weighted towards active compounds, which were near 2.1% of everything screened.
MEKK2 mut-MEK5 = signal of MEK5 binding to mutant human MEKK2 PB1 domain; bead flow cytometry, Alexa488-MEK5 binding to MEKK2 mutant; percent response, % at 10 µM; 290,000 compounds, 0.35% hits; AID 1530; in the data active = percent response above about 24%, passing the limit was not always enough
MEKK2 WT-MEK5 = raises or lowers MEK5 binding to wildtype human MEKK2 PB1 domain | Q9Y2U5 | bead flow cytometry, Alexa488-MEK5 binding to MEKK2 WT; actives lie on both sides | binding response (% of control), % at 10 µM | 290,000 compounds, 1.1% hits | AID 1531; in the data active = binding response below about 67% or above about 130%
MEKK3 PB1 HTS = modulators (inhibitors or enhancers) of MEK5 binding to human MEKK3 PB1 domain. binding response (% of control), % at 10 µM. bead-based flow cytometry, Alexa488-MEK5 binding to MEKK3; actives lie on both sides; 0 = blocked by unlabeled MEK5, 100 = vehicle. 290,000 compounds, 1.4% hits;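 active = binding response more than 3 SD above or below the average of its plate-row segment, actives on both sides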;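 note: Alexa488 bead fluorescence after subtracting the streptavidin-only scavenger bead signal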
STK33 inh = blocks human STK33 kinase activity; Q9BYT3; purified STK33, MBP phosphorylation, ADP-Glo luminescence; inhibition, % at 10 µM; 320,000 compounds, 0.073% hits; AID 2661;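 active = inhibition at or above 25%, using the most active replicate where run in duplicate; inactive = inhibition below 25%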
GSK3B inh = inhibitors of human GSK3beta kinase | P49841 | GST-GSK3beta kinase, ADP-Glo luminescence, 60 min; active compounds read low | activity score (negative = inhibition), % at 10 µM | 300,000 compounds, 0.038% hits | AID 2097;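 active = more than half of replicate wells score below -50%, meaning over 50% inhibition versus plate controls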;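 note: 0% = median DMSO wells and -100% = median GW8510 positive control wells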
Target sequence (P49841 whole entry, looked up): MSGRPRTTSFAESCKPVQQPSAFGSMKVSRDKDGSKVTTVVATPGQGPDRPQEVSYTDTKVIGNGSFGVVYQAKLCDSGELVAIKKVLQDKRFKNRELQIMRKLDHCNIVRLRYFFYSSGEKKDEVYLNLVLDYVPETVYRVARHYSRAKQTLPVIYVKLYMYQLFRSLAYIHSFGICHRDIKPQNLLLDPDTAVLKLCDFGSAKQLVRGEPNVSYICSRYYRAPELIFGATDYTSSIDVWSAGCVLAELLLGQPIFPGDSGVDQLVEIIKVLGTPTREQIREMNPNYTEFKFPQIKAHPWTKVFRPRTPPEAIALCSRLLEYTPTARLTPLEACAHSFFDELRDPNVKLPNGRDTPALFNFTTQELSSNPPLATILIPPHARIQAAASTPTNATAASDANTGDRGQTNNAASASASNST
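test system = GST-tagged human GSK3beta kinase, cell-free | reagent = 25 µM ATP with peptide substrate | dosing = one dose of 10 µM per compound | schedule = 60 min reaction, RT | detection = luminescent ADP-Glo measurement of ADP formed | control set = DMSO neutral wells and GW8510 at 20 µM as positive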
GSK3 alpha inh = blocks human GSK-3 alpha kinase. P49840. ADP-Glo luminescence, 60 min. inhibition, % at 10 µM. 320,000 compounds, 0.1% hits;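 active = more than half of replicates show inhibition above 20%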;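 note: GST-tagged GSK-3 alpha with peptide substrate and 25 µM ATP; 0% = DMSO neutral wells and 100% = GW8510 positive control wells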
MEKK2wt confirm = raises or lowers MEK5 binding to wildtype human MEKK2, retest | shares compounds with MEKK3 PB1 HTS | bead flow cytometry, Alexa488-MEK5 binding to MEKK2 WT; actives lie on both sides | binding response (% of control), % at 10 µM | 5,900 compounds, 2.4% hits | AID 1892; in the data active = binding response below about 16% or above about 210%; inactive = in between
MEKK2mut-MEK5 = signal of MEK5 binding to mutant human MEKK2, retest; bead flow cytometry, Alexa488-MEK5 binding to MEKK2 mutant; 5,900 compounds, 2% hits; percent response, % at 10 µM; AID 1893; shares compounds with MEKK3 PB1 HTS; in the data active = percent response mostly above about 71%, no sharp cut-off; inactive = mostly below about 38%;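 note: higher means compound restores mutant binding toward wildtype level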
MEKK3 confirm = confirmation of inhibitors of MEK5 binding to human MEKK3 | shares compounds with MEKK3 PB1 HTS | binding response (% of control), % at 10 µM | 5,900 compounds, 1.8% hits | bead flow cytometry, Alexa488-MEK5 binding to MEKK3; active compounds read low;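 active = binding response below 72% of control, or above a set upper limit, though filed actives all read lower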;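 note: 100% = DMSO only wells and 0% = binding blocked by excess unlabeled MEK5; lower values mean stronger disruption of MEK5 binding to MEKK3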
* hit, by the source's call; · = no result shown; [ ] = another dose, or the depositor's remark.

SMILES | MEKK2 mut-MEK5 | MEKK2 WT-MEK5 | MEKK3 PB1 HTS | STK33 inh | GSK3B inh | GSK3 alpha inh | MEKK2wt confirm | MEKK2mut-MEK5 | MEKK3 confirm
Cc1cc(C(=O)NCCCN2CCN(c3cc(Cl)ccc3C)CC2)n(-c2ccccc2)n1 | 21.0 | 139.0* | 109.0 | 0.4 | 0.4 | -0.8 | 134.0 | 30.0 | 104.0
COc1ccccc1C(=O)NCC(=O)NC(C)c1ccc(-n2ccnc2)cc1 (stereo not given) | 8.0 | 105.0 | 105.0 | 0.1 | -8.3 | -1.7 | · | · | ·
CC(=O)NC1(c2ccccc2)CCN(c2nc(C)cc(C)n2)CC1 | 11.0 | 107.0 | 104.0 | -1.4 | · | -0.7 | · | · | ·
COc1ccc(/C=C(\NC(=O)c2ccccc2)C(=O)NCc2cccnc2)cc1 | 0.0 | 97.0 | 101.0 | -1.0 | -3.7 | 1.4 | · | · | ·
C#CCOCCOCCOCCNc1nc(N2CCN(C(=O)[C@H](C)n3cc(CCCN=C(N)N)nn3)CC2)nc(N2CCN(C(=O)[C@H](CCCCN)n3cc(CCCC)nn3)CC2)n1 | -1.0 | 110.0 | 110.0 | · | · | · | · | · | ·
CCN1CCN(C(c2ccc(C(F)(F)F)cc2)c2ccc3cccnc3c2O)CC1 (stereo not given) | 40.0* | 164.0* | 115.0 | -0.9 | -1.9 | 0.8 | 166.0 | 40.0 | 106.0
CCNS(=O)(=O)c1ccc(CCC(=O)N2CCC(C)CC2)cc1 | 2.0 | 104.0 | 102.0 | -1.1 | 0.4 | -1.6 | · | · | ·
CC(=O)c1sc(N)c(C(=O)OC(C)C)c1C | 1.0 | 107.0 | 105.0 | -1.0 | 2.6 | -0.1 | · | · | ·
COc1ccc(C2C(C(=O)N3CCCCC3)CC(=O)N2c2ccc(OC)cc2)cc1 (stereo not given) | 4.0 | 118.0 | 127.0* | -0.1 | -0.4 | -2.2 | 95.0 | -8.0 | 95.0
COc1ccc(CCNC(=O)c2n[nH]c3ccccc23)cc1 | -5.0 | 95.0 | 100.0 | -0.5 | -6.5 | 0.4 | · | · | ·
CC(C)N(C(=S)Nc1ccc(S(=O)(=O)N2CCOCC2)cc1)c1ccccc1 | · | · | · | 0.7 | · | -4.7 | · | · | ·
C[C@H](NC(=O)c1ccccc1Cl)C(=O)OCC(=O)NNC(=O)c1cccs1 | · | · | · | · | 2.1 | · | · | · | ·
CNC(=O)OC(C)CNS(=O)(=O)c1ccc(C)cc1 (stereo not given) | -21.0 | 2.0*[inhibitor] | 2.0*[inhibitor] | -0.9 | -2.6 | -0.3 | 104.0 | 18.0 | 104.0
Nc1ccc2nc(SCC(=O)Nc3ccc(N4CCOCC4)c(Cl)c3)sc2c1 | 1.0 | 106.0 | 135.0* | -0.5 | -0.2 | -2.2 | 98.0 | -4.0 | 101.0
COCCn1c(SCC(=O)NNC(=O)c2cc(Cl)ccc2OC)nnc1-c1ccncc1 | · | · | · | 1.3 | · | 5.2 | · | · | ·
CC(Sc1ccc(Cl)cc1)C(=O)NNC(=O)c1csc(N2CCOCC2)n1 (stereo not given) | 3.0 | 101.0 | 100.0 | -0.4 | 5.7 | -1.0 | · | · | ·
CC1=CC(C)(C)n2c(O)c(N=N)c3cc(C)cc1c32 | 1.0 | 105.0 | 141.0* | 0.5 | 4.2 | -3.9 | 103.0 | 3.0 | 103.0
CC(=O)N[C@@H](Cc1c[nH]c2ccccc12)C(=O)OCC(=O)Nc1ccc(S(=O)(=O)N(C)C)cc1 | -4.0 | 99.0 | 103.0 | -0.3 | -0.7 | -4.1 | · | · | ·
CCOC(=O)C1=C(C)N(CCCC(=O)O)C(=O)NC1c1ccccc1OS(=O)(=O)c1ccccc1[N+](=O)[O-] (stereo not given) | 3.0 | 101.0 | 104.0 | 1.0 | 1.9 | · | · | · | ·
Cn1c(N)c(S(=O)(=O)N2CCN(c3cccc(Cl)c3)CC2)c(=O)n(C)c1=O | -4.0 | 98.0 | 96.0 | -0.6 | -1.2 | -0.5 | · | · | ·
Clc1ccccc1CNCC1CCCO1 (stereo not given) | 27.0* | 110.0 | 108.0 | 0.3 | -2.6 | 2.6 | 104.0 | 5.0 | 104.0
O=C(/C=C/c1ccccc1Cl)N(Cc1ccc(Cl)cc1)C1CCS(=O)(=O)C1 (stereo not given) | -1.0 | 103.0 | 104.0 | -0.5 | -12.4 | -1.1 | · | · | ·
COc1cc(/C=C2\SC(=S)N(CC(=O)Nc3ccc(O)cc3)C2=O)cc(OC)c1OC | 90.0* | 51.0 | 67.0*[inhibitor] | · | -1.3 | · | 87.0 | -12.0 | 97.0
O=C(CSc1nc2ccccc2s1)Nc1cc(S(=O)(=O)N2CCOCC2)ccc1Cl | 1.0 | 107.0 | 129.0* | -2.1 | 0.1 | -1.1 | 99.0 | -1.0 | 105.0
COc1ccc2[nH]c3c(N4CCc5ccccc5C4)ncnc3c2c1 | 47.0 | 189.0* | 127.0 | 1.2 | 1.3 | -4.1 | 130.0 | 15.0 | 103.0
SMILES | MEKK2 mut-MEK5 | MEKK2 WT-MEK5 | MEKK3 PB1 HTS | STK33 inh | GSK3B inh | GSK3 alpha inh | MEKK2wt confirm | MEKK2mut-MEK5 | MEKK3 confirm
CCN1CCN(c2cc(C)c3cc(NC(=O)c4ccc(OC)c(OC)c4)ccc3n2)CC1 | 30.0* | 130.0 | 105.0 | 0.1 | -1.4 | -1.3 | 126.0 | 13.0 | 102.0
C#CCOCCOCCOCCNc1nc(N2CCN(C(=O)[C@H](Cc3ccc(O)cc3)n3cc([C@@H](N)CC(C)C)nn3)CC2)nc(N2CCN(C(=O)[C@H](Cc3ccc(O)cc3)n3cc([C@@H](N)CC(C)C)nn3)CC2)n1 | 69.0* | 188.0* | 96.0 | -0.2 | 0.4 | -0.5 | 227.0* | 95.0* | 113.0
CC1(C)C2CCC1(C)C(NCC(O)COc1ccc(C#N)cc1)C2 (stereo not given) | 2.0 | 102.0 | 95.0 | -2.4 | -0.9 | 0.8 | · | · | ·
CC(=O)N1CCC(O)(c2ccc3c(c2)OCO3)CC1 | 2.0 | 106.0 | 105.0 | -3.5 | 3.9 | 0.3 | · | · | ·
CCOC(=O)Cc1csc(NC(=O)c2sc3nc4cc(C)ccc4cc3c2N)n1 | 13.0 | 93.0 | 144.0* | -0.1 | -1.2 | 1.8 | 110.0 | 13.0 | 110.0
Cc1cc(C)n(C(=O)CNC(=O)/C=C/c2ccccc2)n1 | -15.0 | 84.0 | 94.0 | -1.2 | 0.1 | 0.8 | · | · | ·
COc1ccc(-n2cc(CNCCN3CCOC3=O)c(-c3ccccc3Cl)n2)cc1 | -1.0 | 107.0 | 102.0 | -1.6 | 0.1 | 0.1 | · | · | ·
C#CCOCCOCCOCCNc1nc(N2CCN(C(=O)[C@H](Cc3ccc(O)cc3)n3cc([C@@H](N)C(C)CC)nn3)CC2)nc(N2CCN(C(=O)[C@H](Cc3cc4ccccc4[nH]3)n3cc([C@@H](N)Cc4ccc(O)cc4)nn3)CC2)n1 (stereo not given in full) | 6.0 | 169.0* | 106.0 | -1.4 | -16.3 | 0.2 | 241.0* | 125.0* | 113.0
Cc1ccc(SCc2ccc(C(=O)NCc3ccncc3)cc2)cc1 | -6.0 | 85.0 | 82.0*[inhibitor] | -1.0 | 0.1 | -3.2 | 101.0 | -2.0 | 100.0
CCN1CCN(Cc2c(O)ccc3c(=O)c(-c4ccccc4OC)coc23)CC1 | 6.0 | 112.0 | 102.0 | -0.9 | -0.2 | -1.4 | · | · | ·
CCc1cccc2c(C(=O)C(F)(F)F)cn(CC(=O)N3CCOCC3)c12 | 6.0 | 124.0 | 147.0* | 0.4 | -2.5 | -5.6 | 105.0 | 2.0 | 107.0
COc1ccc(C(=O)O)cc1S(=O)(=O)NCCc1ccccn1 | -13.0 | 93.0 | 98.0 | -1.0 | 0.1 | -1.9 | · | · | ·
CC1CN(Cc2cn(C)nc2-c2ccc(Oc3ccccc3)cc2)CCN1C (stereo not given) | 49.0 | 172.0* | 112.0 | · | 0.3 | · | 109.0 | 0.0 | 98.0

Screening data as filed in PubChem BioAssay.
